Experimental data published in ChEMBL document CHEMBL5260840 (J Med Chem, 2019).
Values belong to the compound of their own block, whether it stands above or below them.

What was measured:
[1] = molecular target: T1, Von Hippel-Lindau disease tumor suppressor/Elongin B/Elongin C (Homo sapiens) (UniProt P40337+Q15370+Q15369); assay: Negative co-operative binding affinity to 6His-tagged human VHL/ElonginC/ElonginB expressed in Escherichia coli BL21 (DE3) cells assessed as change in enthalpy in the presence of BRD9-BD as complex with compound by ITC analysis
T1 sequence (P40337 whole entry, looked up): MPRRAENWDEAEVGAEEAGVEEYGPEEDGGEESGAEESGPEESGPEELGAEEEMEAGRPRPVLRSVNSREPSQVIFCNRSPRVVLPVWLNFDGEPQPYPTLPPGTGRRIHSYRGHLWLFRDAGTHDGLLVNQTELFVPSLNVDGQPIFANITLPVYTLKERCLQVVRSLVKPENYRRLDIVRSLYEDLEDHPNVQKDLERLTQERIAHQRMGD
T1 sequence (Q15369 whole entry, looked up): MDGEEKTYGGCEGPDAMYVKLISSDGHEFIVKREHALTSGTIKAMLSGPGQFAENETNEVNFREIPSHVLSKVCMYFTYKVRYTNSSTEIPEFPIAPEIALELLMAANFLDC
T1 sequence (Q15370 whole entry, looked up): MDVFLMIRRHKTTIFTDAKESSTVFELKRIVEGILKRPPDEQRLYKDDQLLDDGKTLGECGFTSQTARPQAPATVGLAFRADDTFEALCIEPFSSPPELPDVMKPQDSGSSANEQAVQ

[2] = molecular target: T1, Von Hippel-Lindau disease tumor suppressor/Elongin B/Elongin C (Homo sapiens); assay: Negative co-operative binding affinity to 6His-tagged human VHL/ElonginC/ElonginB expressed in Escherichia coli BL21 (DE3) cells assessed as total gibb's free energy change in the presence of BRD9-BD as complex with compound by ITC analysis
[3] = molecular target: T1, Von Hippel-Lindau disease tumor suppressor/Elongin B/Elongin C (Homo sapiens); assay: Co-operative binding affinity to 6His-tagged human VHL/ElonginC/ElonginB expressed in Escherichia coli BL21 (DE3) cells assessed as maximal intensity in the presence of BRD9-BD as complex with compound incubated for 1 hrs by AlphaLISA proximity assay
[4] = molecular target: T2, von Hippel-Lindau disease tumor suppressor/Bromodomain-containing protein 7 (Homo sapiens) (UniProt Q9NPI1+P40337); assay: PROTAC activity at VHL/BRD7 in human HeLa cells assessed as remaining BRD7 protein level at 1 uM incubated for 4 hrs by Western blot analysis relative to control; type: cell-based
T2 sequence (P40337 whole entry, looked up, the tested form may be a part): as the sequence (P40337 whole entry, looked up) above
T2 sequence (Q9NPI1 whole entry, looked up, the tested form may be a part): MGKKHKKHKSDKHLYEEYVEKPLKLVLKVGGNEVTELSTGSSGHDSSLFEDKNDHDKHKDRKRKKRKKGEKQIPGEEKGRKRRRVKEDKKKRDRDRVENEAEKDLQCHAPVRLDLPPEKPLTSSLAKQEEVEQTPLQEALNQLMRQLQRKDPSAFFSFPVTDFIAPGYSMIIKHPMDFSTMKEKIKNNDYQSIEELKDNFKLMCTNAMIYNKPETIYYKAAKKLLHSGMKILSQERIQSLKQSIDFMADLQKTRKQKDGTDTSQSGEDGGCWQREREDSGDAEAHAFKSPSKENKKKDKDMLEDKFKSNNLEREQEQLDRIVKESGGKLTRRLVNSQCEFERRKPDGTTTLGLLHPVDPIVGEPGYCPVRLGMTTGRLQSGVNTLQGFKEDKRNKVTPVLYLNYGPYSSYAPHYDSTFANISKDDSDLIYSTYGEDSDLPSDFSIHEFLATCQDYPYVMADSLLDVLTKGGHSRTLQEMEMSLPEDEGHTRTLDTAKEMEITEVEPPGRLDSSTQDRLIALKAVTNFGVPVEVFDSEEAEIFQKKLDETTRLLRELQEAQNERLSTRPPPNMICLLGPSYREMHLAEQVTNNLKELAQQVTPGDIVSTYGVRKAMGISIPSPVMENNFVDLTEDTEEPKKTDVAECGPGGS

[5] = molecular target: T3, Bromodomain-containing protein 9 (Homo sapiens) (UniProt Q9H8M2); assay: Binding affinity to 6His-tagged human BRD9 bromodomain (134 to 239 residues) expressed in Escherichia coli BL21 (DE3) cells assessed as gibbs free energy change by ITC analysis
T3 sequence (whole entry): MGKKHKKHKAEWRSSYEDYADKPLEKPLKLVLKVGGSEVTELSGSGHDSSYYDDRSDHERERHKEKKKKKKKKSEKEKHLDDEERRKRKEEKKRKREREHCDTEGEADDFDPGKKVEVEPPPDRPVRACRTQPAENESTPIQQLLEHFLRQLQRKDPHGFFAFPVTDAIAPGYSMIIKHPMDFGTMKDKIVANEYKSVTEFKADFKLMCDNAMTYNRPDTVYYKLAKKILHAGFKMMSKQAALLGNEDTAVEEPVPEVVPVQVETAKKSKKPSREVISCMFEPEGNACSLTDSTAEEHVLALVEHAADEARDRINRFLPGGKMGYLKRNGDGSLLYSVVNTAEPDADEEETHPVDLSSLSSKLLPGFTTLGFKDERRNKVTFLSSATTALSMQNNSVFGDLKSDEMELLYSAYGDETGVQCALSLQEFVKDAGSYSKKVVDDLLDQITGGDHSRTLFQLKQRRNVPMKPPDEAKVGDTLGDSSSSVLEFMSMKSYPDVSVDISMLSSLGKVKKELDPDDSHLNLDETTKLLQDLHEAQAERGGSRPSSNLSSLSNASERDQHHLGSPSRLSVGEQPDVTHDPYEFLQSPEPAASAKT

[6] = molecular target: T3, Bromodomain-containing protein 9 (Homo sapiens); assay: Binding affinity to 6His-tagged human BRD9 bromodomain (134 to 239 residues) expressed in Escherichia coli BL21 (DE3) cells assessed as change in entropy by ITC analysis
[7] = molecular target: T1, Von Hippel-Lindau disease tumor suppressor/Elongin B/Elongin C (Homo sapiens); assay: Binding affinity to 6His-tagged human VHL/ElonginC/ElonginB expressed in Escherichia coli BL21 (DE3) cells assessed as change in enthalpy by ITC analysis
[8] = molecular target: T1, Von Hippel-Lindau disease tumor suppressor/Elongin B/Elongin C (Homo sapiens); assay: Binding affinity to 6His-tagged human VHL/ElonginC/ElonginB expressed in Escherichia coli BL21 (DE3) cells assessed as change in entropy by ITC analysis
[9] = molecular target: T1, Von Hippel-Lindau disease tumor suppressor/Elongin B/Elongin C (Homo sapiens); assay: Negative co-operative binding affinity to 6His-tagged human VHL/ElonginC/ElonginB expressed in Escherichia coli BL21 (DE3) cells assessed as change in entropy in the presence of BRD9-BD as complex with compound by ITC analysis
[10] = molecular target: T3, Bromodomain-containing protein 9 (Homo sapiens); assay: Binding affinity to 6His-tagged human BRD9 bromodomain (134 to 239 residues) expressed in Escherichia coli BL21 (DE3) cells assessed as change in enthalpy by ITC analysis
[11] = molecular target: T4, von Hippel-Lindau disease tumor suppressor/Bromodomain-containing protein 9 (Homo sapiens) (UniProt Q9H8M2+P40337); assay: PROTAC activity at VHL/BRD9 in human HeLa cells assessed as protein degradation at 1 uM incubated for 4 hrs by Western blot analysis relative to control; type: cell-based
T4 sequence (P40337 whole entry, looked up, one chain of several): as the sequence (P40337 whole entry, looked up) above
Summary of the method: (§1)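 HeLa cells treated with compound for the stated time before harvest; BRD9, BRD7 and β-actin detected by Western blot with β-actin loading control; band intensities quantified.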

[12] = molecular target: T2, von Hippel-Lindau disease tumor suppressor/Bromodomain-containing protein 7 (Homo sapiens); assay: PROTAC activity at VHL/BRD7 in human HeLa cells assessed as remaining BRD7 protein level at 1 uM incubated for 16 hrs by Western blot analysis relative to control; type: cell-based
[13] = molecular target: T2, von Hippel-Lindau disease tumor suppressor/Bromodomain-containing protein 7 (Homo sapiens); assay: PROTAC activity at VHL/BRD7 in human HeLa cells assessed as protein degradation at 1 uM incubated for 16 hrs by Western blot analysis relative to control; type: cell-based
[14] = molecular target: T4, von Hippel-Lindau disease tumor suppressor/Bromodomain-containing protein 9 (Homo sapiens); assay: PROTAC activity at VHL/BRD9 in human HeLa cells assessed as remaining BRD9 protein level at 1 uM incubated for 16 hrs by Western blot analysis relative to control; type: cell-based; summary of the method: as §1
[15] = molecular target: T2, von Hippel-Lindau disease tumor suppressor/Bromodomain-containing protein 7 (Homo sapiens); assay: PROTAC activity at VHL/BRD7 in human HeLa cells assessed as protein degradation at 1 uM incubated for 4 hrs by Western blot analysis relative to control; type: cell-based
[16] = molecular target: T4, von Hippel-Lindau disease tumor suppressor/Bromodomain-containing protein 9 (Homo sapiens); assay: PROTAC activity at VHL/BRD9 in human HeLa cells assessed as protein degradation at 1 uM incubated for 16 hrs by Western blot analysis relative to control; type: cell-based; summary of the method: as §1
[17] = molecular target: T5, Protein cereblon/Bromodomain-containing protein 7 (Homo sapiens) (UniProt Q9NPI1+Q96SW2); assay: PROTAC activity at CRBN/BRD7 in human HeLa cells assessed as remaining BRD7 protein level at 1 uM incubated for 4 hrs by Western blot analysis relative to control; type: cell-based
T5 sequence (Q96SW2 whole entry, looked up): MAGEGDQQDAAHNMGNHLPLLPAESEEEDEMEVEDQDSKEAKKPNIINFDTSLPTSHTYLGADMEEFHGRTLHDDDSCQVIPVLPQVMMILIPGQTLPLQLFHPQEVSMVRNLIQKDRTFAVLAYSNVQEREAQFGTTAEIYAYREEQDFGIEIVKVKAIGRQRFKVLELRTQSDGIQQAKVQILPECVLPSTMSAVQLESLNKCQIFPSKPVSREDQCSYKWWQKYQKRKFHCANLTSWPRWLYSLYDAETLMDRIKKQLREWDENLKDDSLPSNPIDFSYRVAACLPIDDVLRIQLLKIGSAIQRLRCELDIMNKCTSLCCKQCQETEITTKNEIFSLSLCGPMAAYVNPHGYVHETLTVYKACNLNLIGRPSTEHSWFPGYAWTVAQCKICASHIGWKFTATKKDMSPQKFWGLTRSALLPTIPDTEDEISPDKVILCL
T5 sequence (Q9NPI1 whole entry, looked up): as the sequence (Q9NPI1 whole entry, looked up, the tested form may be a part) above
Summary of the method: (§2)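 Cells given 1 µM compound before harvest: HeLa 4 h, RI-1 2 h and 8 h. BRD9, BRD7 and β-actin detected by Western blot; band intensities quantified.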

[18] = test system: A204; assay: Antiproliferative activity against human A204 cells assessed as inhibition of cell growth incubated for 7 days by CellTiterGlo assay; type: functional, cell-based; conditions: A204, 168 h
[19] = molecular target: T5, Protein cereblon/Bromodomain-containing protein 7 (Homo sapiens); assay: PROTAC activity at CRBN/BRD7 in human HeLa cells assessed as remaining BRD7 protein level at 1 uM incubated for 16 hrs by Western blot analysis relative to control; type: cell-based
Summary of the method: (§3)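 HeLa cells given 1 µM compound for 16 h before harvest. BRD9, BRD7 and β-actin detected by Western blot; band intensities quantified.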

[20] = molecular target: T6, Protein cereblon/Bromodomain-containing protein 9 (Homo sapiens) (UniProt Q9H8M2+Q96SW2); assay: PROTAC activity at CRBN/BRD9 in human HeLa cells assessed as remaining BRD9 protein level at 1 uM incubated for 4 hrs by Western blot analysis relative to control; type: cell-based; summary of the method: as §2
T6 sequence (Q96SW2 whole entry, looked up, one chain of several): as the sequence (Q96SW2 whole entry, looked up) above

[21] = molecular target: T5, Protein cereblon/Bromodomain-containing protein 7 (Homo sapiens); assay: PROTAC activity at CRBN/BRD7 in human Ri-1 cells assessed as remaining BRD7 protein level at 1 uM incubated for 8 hrs by Western blot analysis relative to control; type: cell-based; summary of the method: as §2
[22] = molecular target: T6, Protein cereblon/Bromodomain-containing protein 9 (Homo sapiens); assay: PROTAC activity at CRBN/BRD9 in human Ri-1 cells assessed as remaining BRD9 protein level at 1 uM incubated for 2 hrs by Western blot analysis relative to control; type: cell-based; summary of the method: as §2
[23] = molecular target: T5, Protein cereblon/Bromodomain-containing protein 7 (Homo sapiens); assay: PROTAC activity at CRBN/BRD7 in human Ri-1 cells assessed as remaining BRD7 protein level at 1 uM incubated for 2 hrs by Western blot analysis relative to control; type: cell-based; summary of the method: as §2
[24] = molecular target: T6, Protein cereblon/Bromodomain-containing protein 9 (Homo sapiens); assay: PROTAC activity at CRBN/BRD9 in human Ri-1 cells assessed as remaining BRD9 protein level at 1 uM incubated for 8 hrs by Western blot analysis relative to control; type: cell-based; summary of the method: as §2
[25] = molecular target: T6, Protein cereblon/Bromodomain-containing protein 9 (Homo sapiens); assay: PROTAC activity at CRBN/BRD9 in human HeLa cells assessed as remaining BRD9 protein level at 1 uM incubated for 16 hrs by Western blot analysis relative to control; type: cell-based; summary of the method: as §3

deltaH [1]: -6.4 kcal/mol | deltaG [2]: -20.4 kcal/mol | Activity [3]: 1 10^6No_unit | Activity [4]: 68% | deltaG [5]: -10.7 kcal/mol | -TdeltaS [6]: 1.8 kcal/mol | deltaH [7]: -15.2 kcal/mol | -TdeltaS [8]: 4.9 kcal/mol | -TdeltaS [9]: -3.3 kcal/mol | deltaH [10]: -12.5 kcal/mol | Activity [11]: 20% | Activity [12]: 83% | Activity [13]: 30% | Activity [14]: 70% | Activity [15]: 20% | Activity [16]: 30%
Compound: COc1cc(-c2cn(C)c(=O)c3cnccc23)cc(OC)c1CN1CCN(CCOCCOCC(=O)N[C@H](C(=O)N2C[C@H](O)C[C@H]2C(=O)NCc2ccc(-c3scnc3C)cc2)C(C)(C)C)CC1

Activity [17]: 81% | Activity [19]: 97% | Activity [20]: 6% | Activity [21]: 225% | Activity [22]: 5% | Activity [23]: 158% | Activity [24]: 2% | Activity [25]: 7%
Compound: COc1cc(-c2cn(C)c(=O)c3cnccc23)cc(OC)c1CN1CCN(CCOCCOCC(=O)NCCNc2cccc3c2C(=O)N(C2CCC(=O)NC2=O)C3=O)CC1 (stereo not given)
IC50 [18]: 305 nM
